Reference: ChEMBL document CHEMBL4732044, “Discovery of a promising agent IQZ23 for the treatment of obesity and related metabolic disorders” (Eur J Med Chem, 2020)
In brackets after ≈: the same amount, converted by molar mass. Activity calls are given as the source filed them. The calls are words filed in the database; no cut-off is given here.

Experiments:
3T3-L1 [1] = assay: Lipid lowering activity in mouse 3T3-L1 cells assessed as reduction in adipogenic cocktail-induced triglyceride levels incubated for 6 days by GPO-POD assay; type: functional, cell-based; settings: for Activity: dose 1-5 µM, time 6.0 day; for EC50: 3T3-L1, 144 h
Outline: (§1)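 Confluent 3T3-L1 cells were treated from day 0 in cocktail (IBMX, dexamethasone, insulin) for 3 days, then re-dosed in insulin medium for 3 more days. For dose–response, concentrations were 0–10 µM (0.01, 0.1, 0.3, 1, 3, 10). On day 6, cells were lysed in 0.2% Triton X-100 and TG was measured by GPO-POD and normalized to BCA protein as % of control. EC50 was fitted from the dose–response. N = 4.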

3T3-L1 [2] = assay: Lipid lowering activity in mouse 3T3-L1 cells assessed as reduction in adipogenic cocktail-induced triglyceride levels at 1 to 5 uM incubated for 6 days by GPO-POD assay relative to control; type: functional; settings: dose 1-5 µM, time 6.0 day; outline: as §1
3T3-L1 [3] = assay: Lipid lowering activity in mouse 3T3-L1 cells assessed as reduction in adipogenic cocktail-induced triglyceride levels at 1 uM incubated for 6 days by GPO-POD assay relative to control; type: functional; set-up: scale not given: the % may be the effect or the level left; settings: time 6 day; outline: as §1
3T3-L1 [4] = assay: Lipid lowering activity in mouse 3T3-L1 cells assessed as reduction in adipogenic cocktail-induced triglyceride levels at 1 uM incubated for 6 days by Oil-red O staining based assay; type: functional, cell-based; settings: time 6.0 day
Outline: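 Differentiating 3T3-L1 cells were treated at 1 µM for 6 days, then washed with PBS and fixed in 4% formaldehyde for 1 h. Cells were stained with 0.3% Oil Red O for 30 min at room temperature in the dark and imaged at ×200.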

3T3-L1 [5] = assay: Cytotoxicity against mouse 3T3-L1 cells assessed as change in LDH releasing level at 5 uM after 6 days by LDH releasing assay; type: cell-based; settings: 3t3-l1, 144 h, time 6 day
Outline: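 Differentiating 3T3-L1 cells were treated at 5 µM for 6 days. Plates were centrifuged and LDH activity in the supernatant was read at 490 nm. Release was expressed as fold = (treated − blank)/(control − blank), with untreated cells as blank and vehicle-differentiated control set to 1.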

3T3-L1 [6] = assay: Inhibition of mouse 3T3-L1 cells adipocyte differentiation assessed as reduction in adipogenic cocktail-induced C/EBPbeta mRNA expression after 24 hrs by RT-qPCR analysis; type: functional, cell-based; settings: dose 0.01-1 µM
Outline: (§2)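 Confluent 3T3-L1 preadipocytes received differentiation cocktail (0.5 mM IBMX, 100 ng/mL dexamethasone, 2 µg/mL insulin) with compound (0.01–1 µM; metformin 1 mM) for 24 h. mRNA was measured by SYBR Green RT-qPCR (30 cycles), normalized to β-actin, with the differentiated control set to 1. N = 4 independent experiments.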

3T3-L1 [7] = assay: Inhibition of mouse 3T3-L1 cells adipocyte differentiation assessed as reduction in adipogenic cocktail-induced C/EBPdelta mRNA expression after 24 hrs by RT-qPCR analysis; type: functional, cell-based; settings: dose 0.01-1 µM; outline: as §2
3T3-L1 [8] = assay: Inhibition of mouse 3T3-L1 cells adipocyte differentiation assessed as reduction in adipogenic cocktail-induced C/EBPalpha mRNA expression after 24 hrs by RT-qPCR analysis; type: functional, cell-based; settings: dose 0.01-1 µM; outline: as §2
3T3-L1 [9] = assay: Inhibition of mouse 3T3-L1 cells adipocyte differentiation assessed as reduction in adipogenic cocktail-induced PPARgamma mRNA expression after 24 hrs by RT-qPCR analysis; type: functional, cell-based; settings: dose 0.01-1 µM; outline: as §2
3T3-L1 [10] = assay: Activation of AMPK pathway in adipogenic cocktail-induced mouse 3T3-L1 cells assessed as increase in phosphorylation AMPKalpha at Thr172 residue at 0.01 to 1 uM after 24 hrs by Western blot analysis; type: cell-based; settings: filed as activator, dose 0.01-1 µM
Outline: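 Confluent 3T3-L1 pre-adipocytes exposed to adipogenic cocktail for 24 h with or without compound (0, 0.01, 0.1, 1 µM); DMSO vehicle. Lysates analysed by SDS-PAGE/Western blot for pAMPKα (Thr-172), normalized to actin, Ctrl set as 1. N = 4 independent experiments.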

[11] = Stability in Sprague-Dawley rat liver microsomes assessed as remaining compound […] up to 60 mins in presence of NADPH by LC-MS/MS analysis; type: ADME, Microsome; settings: read-out: Stabilty
[12] = Stability in Sprague-Dawley rat liver microsomes assessed as rate constant […] up to 60 mins in presence of NADPH by LC-MS/MS analysis; type: ADME, Microsome
[13] = Half life in Sprague-Dawley rat liver microsomes assessed as rate constant […] up to 60 mins in presence of NADPH by LC-MS/MS analysis; type: ADME, Microsome
[14] = Intrinsic clearance in Sprague-Dawley rat liver microsomes assessed as rate constant […] up to 60 mins in presence of NADPH by LC-MS/MS analysis; type: ADME, Microsome; settings: read-out: CLH
[15] = Aqueous solubility in PBS buffer at pH 7.4 after 24 hrs; type: physicochemical
3T3-L1 [16] = assay: Lipid lowering activity in mouse 3T3-L1 cells assessed as adipogenic cocktail-induced triglyceride levels at 1 uM incubated for 6 days by GPO-POD assay relative to control; type: functional; settings: time 6 day; outline: as §1

Structure (SMILES) | Activity (3T3-L1 [1]) | Activity (3T3-L1 [2]) | further results
CN(C)CCCOc1nc(-c2[nH]c3ccccc3c2C=O)nc2ccccc12 | Dose-dependent effect |  | 
Cc1c(-c2nc(NCCCCN3CCCC3)c3ccccc3n2)sc2ccccc12 | Dose-dependent effect | Active | 
CCN(CC)CCCCNc1nc(-c2[nH]c3ccccc3c2C=O)nc2ccccc12 | Dose-dependent effect |  | 
Cc1c(-c2nc(NCCCN3CCCC3)c3ccccc3n2)sc2ccccc12 | Dose-dependent effect | Active | 
Cc1c(-c2nc(NCCCCN(C)C)c3ccccc3n2)[nH]c2ccccc12 | Dose-dependent effect | Active | 
COc1ccc2[nH]c(-c3nc(NCCCN4CCCC4)c4ccccc4n3)c(C=O)c2c1 | Dose-dependent effect |  | 
COc1ccc2[nH]c(-c3nc(NCCN4CCCC4)c4ccccc4n3)c(C=O)c2c1 | Dose-dependent effect |  | Activity (3T3-L1 [3]): >=50%; EC50 (3T3-L1 [1]): 310 nM; Activity (3T3-L1 [4]): Active; Activity (3T3-L1 [5]): Non-Toxic; inhibition (3T3-L1 [6]): Dose-dependent effect; inhibition (3T3-L1 [7]): Dose-dependent effect; inhibition (3T3-L1 [8]): Dose-dependent effect; inhibition (3T3-L1 [9]): Dose-dependent effect; Activity (3T3-L1 [10]): Active; remaining at 1 h [11]: 66.6%; k el at 1 h [12]: 0.00011 s⁻¹; half-life [13]: 1.75 h; microsomal CLint [14]: 6.6 µL/min/mg; solubility at 24 h [15]: 56.4 µg/mL (≈ 136 µM)
Cc1c(-c2nc(NCCN(C)C)c3ccccc3n2)[nH]c2ccccc12 | Dose-dependent effect | Active | 
CCN(CC)CCNc1nc(-c2[nH]c3ccccc3c2C)nc2ccccc12 | Dose-dependent effect | Active | 
Cc1c(-c2nc(NCCCN(C)C)c3ccccc3n2)[nH]c2ccccc12 | Dose-dependent effect | Active | 
Cc1c(-c2nc(OCCCN(C)C)c3ccccc3n2)oc2ccccc12 | Dose-dependent effect | Active | 
Cc1c(-c2nc(OCCCCN(C)C)c3ccccc3n2)oc2ccccc12 | Dose-dependent effect | Active | 
Cc1c(-c2nc(NCCN3CCCC3)c3ccccc3n2)[nH]c2ccccc12 | Dose-dependent effect | Active | 
CN(C)CCOc1nc(-c2[nH]c3ccccc3c2C=O)nc2ccccc12 | Dose-dependent effect |  | 
Cc1c(-c2nc(NCCCN3CCCC3)c3ccccc3n2)[nH]c2ccccc12 | Dose-dependent effect | Active | 
CN(C)CCCCNc1nc(-c2oc3ccccc3c2C=O)nc2ccccc12 | Dose-dependent effect |  | 
O=Cc1c(-c2nc(NCCN3CCCC3)c3ccccc3n2)oc2ccccc12 | Dose-dependent effect |  | 
Cc1c(-c2nc(NCCCN(C)C)c3ccccc3n2)sc2ccccc12 | Dose-dependent effect | Active | 
Cc1c(-c2nc(OCCN(C)C)c3ccccc3n2)oc2ccccc12 | Dose-dependent effect | Active | 

Structure (SMILES) | Activity (3T3-L1 [1]) | Activity (3T3-L1 [2]) | further results
CCN(CC)CCCCNc1nc(-c2[nH]c3ccc(OC)cc3c2C=O)nc2ccccc12 | Dose-dependent effect |  | Activity (3T3-L1 [3]): >=50%; EC50 (3T3-L1 [1]): 920 nM; Activity (3T3-L1 [4]): Active; Activity (3T3-L1 [5]): Non-Toxic; inhibition (3T3-L1 [6]): Dose-dependent effect; inhibition (3T3-L1 [7]): Dose-dependent effect; inhibition (3T3-L1 [8]): Dose-dependent effect; inhibition (3T3-L1 [9]): Dose-dependent effect; Activity (3T3-L1 [10]): Active; remaining at 1 h [11]: 84%; k el at 1 h [12]: 4.5e-05 s⁻¹; half-life [13]: 4.28 h; microsomal CLint [14]: 2.7 µL/min/mg; solubility at 24 h [15]: 65.9 µg/mL (≈ 148 µM)
O=Cc1c(-c2nc(NCCCN3CCCC3)c3ccccc3n2)oc2ccccc12 | Dose-dependent effect |  | Activity (3T3-L1 [16]): 88.7%
O=Cc1c(-c2nc(OCCCN3CCCC3)c3ccccc3n2)[nH]c2ccccc12 | Dose-dependent effect |  | 
CN(C)CCSc1nc(-c2[nH]c3ccccc3c2C=O)nc2ccccc12 | Dose-dependent effect |  | 
Cc1c(-c2nc(NCCN3CCCC3)c3ccccc3n2)sc2ccccc12 | Dose-dependent effect | Active | 
CN(C)CCCNc1nc(-c2oc3ccccc3c2C=O)nc2ccccc12 | Dose-dependent effect |  | 
CCN(CC)CCCCNc1nc(-c2[nH]c3ccccc3c2C)nc2ccccc12 | Dose-dependent effect | Active | 
Cc1c(-c2nc(NCCN(C)C)c3ccccc3n2)sc2ccccc12 | Dose-dependent effect | Active | 
CN(C)CCNc1nc(-c2oc3ccccc3c2C=O)nc2ccccc12 | Dose-dependent effect |  | 
COc1ccc2[nH]c(-c3nc(NCCCN(C)C)c4ccccc4n3)c(C=O)c2c1 | Dose-dependent effect |  | 
CN(C)CCCNc1nc(-c2c(C=O)c3ccccc3n2Cc2ccccc2)nc2ccccc12 | Dose-dependent effect |  | Activity (3T3-L1 [16]): 57.1%
Cc1c(-c2nc(OCCCN3CCCC3)c3ccccc3n2)oc2ccccc12 | Dose-dependent effect | Active | 
Cc1c(-c2nc(OCCN3CCCC3)c3ccccc3n2)oc2ccccc12 | Dose-dependent effect | Active | 
O=Cc1c(-c2nc(NCCCN3CCCC3)c3ccccc3n2)[nH]c2ccccc12 | Dose-dependent effect |  | Activity (3T3-L1 [16]): 34.9%
CCN(CC)CCSc1nc(-c2[nH]c3ccccc3c2C=O)nc2ccccc12 | Dose-dependent effect |  | 
O=Cc1c(-c2nc(OCCN3CCCC3)c3ccccc3n2)[nH]c2ccccc12 | Dose-dependent effect |  | 
CN(C)CCCNc1nc(-c2c(C=O)c3ccccc3n2C)nc2ccccc12 | Dose-dependent effect |  | Activity (3T3-L1 [16]): 70.4%
COc1ccc2[nH]c(-c3nc(NCCN(C)C)c4ccccc4n3)c(C=O)c2c1 | Dose-dependent effect |  | 
CN(C)CCCCOc1nc(-c2[nH]c3ccccc3c2C=O)nc2ccccc12 | Dose-dependent effect |  | 
